ChEMBL document CHEMBL3045713, “The fungicidal terpenoids and essential oil from Litsea cubeba in Tibet” (Molecules, 2010)

How the values were obtained:
Assay type in all cases: functional
Verticillium dahliae = assay: Fungicidal activity against Verticillium dahliae assessed as inhibition of mycelium growth at 272 uM at 25 +/- 0.5 degC
How it was run: (§1)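 Mycelium growth rate test. Test sample dissolved in acetone and mixed into potato dextrose agar at the stated concentration, then fungal mycelial cakes were placed on the plates. Acetone served as blank and carbendazim as positive control. Plates were incubated at 25 ± 0.5 °C until the blank grew completely. Colony diameters were then measured, and inhibitory ratio was calculated against the blank mean. Three replicates were run.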

[1] = test system: Colletotrichum gloeosporioides; assay: Fungicidal activity against Colletotrichum gloeosporioides assessed as inhibition of mycelium growth at 272 uM at 25 +/- 0.5 degC; how it was run: as §1
Alternaria mali [2] = assay: Fungicidal activity against Alternaria mali assessed as inhibition of mycelium growth at 272 uM at 25 +/- 0.5 degC; how it was run: as §1
Thanatephorus cucumeris [3] = assay: Fungicidal activity against Thanatephorus cucumeris assessed as inhibition of mycelium growth at 272 uM at 25 +/- 0.5 degC; how it was run: as §1
Alternaria alternata [4] = assay: Fungicidal activity against Alternaria alternata assessed as inhibition of mycelium growth at 272 uM at 25 +/- 0.5 degC; how it was run: as §1
Botrytis cinerea [5] = assay: Fungicidal activity against Botryotinia fuckeliana assessed as inhibition of mycelium growth at 272 uM at 25 +/- 0.5 degC; how it was run: as §1
Phytophthora infestans [6] = assay: Fungicidal activity against Phytophthora infestans assessed as inhibition of mycelium growth at 272 uM at 25 +/- 0.5 degC; how it was run: as §1
Sclerotinia sclerotiorum [7] = assay: Fungicidal activity against Sclerotinia sclerotiorum assessed as inhibition of mycelium growth at 272 uM at 25 +/- 0.5 degC; how it was run: as §1
Fusarium graminearum [8] = assay: Fungicidal activity against Fusarium graminearum assessed as inhibition of mycelium growth at 272 uM at 25 +/- 0.5 degC; how it was run: as §1
Fusarium verticillioides [9] = assay: Fungicidal activity against Fusarium verticillioides assessed as inhibition of mycelium growth at 272 uM at 25 +/- 0.5 degC; how it was run: as §1
[10] = test system: Colletotrichum lindemuthianum; assay: Fungicidal activity against Colletotrichum lindemuthianum assessed as inhibition of mycelium growth at 272 uM at 25 +/- 0.5 degC; how it was run: as §1
Fusarium oxysporum [11] = assay: Fungicidal activity against Fusarium oxysporum assessed as inhibition of mycelium growth at 272 uM at 25 +/- 0.5 degC; how it was run: as §1
Pseudocercospora musae [12] = assay: Fungicidal activity against Pseudocercospora musae assessed as inhibition of mycelium growth at 272 uM at 25 +/- 0.5 degC; how it was run: as §1
Fusarium oxysporum [13] = assay: Fungicidal activity against Fusarium oxysporum assessed as inhibition of mycelium growth at 52 uM at 25 +/- 0.5 degC; how it was run: as §1
Phytophthora infestans [14] = assay: Fungicidal activity against Phytophthora infestans assessed as inhibition of mycelium growth at 52 uM at 25 +/- 0.5 degC; how it was run: as §1
Sclerotinia sclerotiorum [15] = assay: Fungicidal activity against Sclerotinia sclerotiorum assessed as inhibition of mycelium growth at 52 uM at 25 +/- 0.5 degC; how it was run: as §1
Fusarium graminearum [16] = assay: Fungicidal activity against Fusarium graminearum assessed as inhibition of mycelium growth at 52 uM at 25 +/- 0.5 degC; how it was run: as §1
Fusarium verticillioides [17] = assay: Fungicidal activity against Fusarium verticillioides assessed as inhibition of mycelium growth at 52 uM at 25 +/- 0.5 degC; how it was run: as §1
Botrytis cinerea [18] = assay: Fungicidal activity against Botryotinia fuckeliana assessed as inhibition of mycelium growth at 52 uM at 25 +/- 0.5 degC; how it was run: as §1
Thanatephorus cucumeris [19] = assay: Fungicidal activity against Thanatephorus cucumeris assessed as inhibition of mycelium growth at 52 uM at 25 +/- 0.5 degC; how it was run: as §1
[20] = test system: Colletotrichum gloeosporioides; assay: Fungicidal activity against Colletotrichum gloeosporioides assessed as inhibition of mycelium growth at 52 uM at 25 +/- 0.5 degC; how it was run: as §1
Alternaria mali [21] = assay: Fungicidal activity against Alternaria mali assessed as inhibition of mycelium growth at 52 uM at 25 +/- 0.5 degC; how it was run: as §1
[22] = test system: Colletotrichum gloeosporioides; assay: Fungicidal activity against Colletotrichum gloeosporioides assessed as inhibition of mycelium growth at 588 uM at 25 +/- 0.5 degC; how it was run: as §1
Thanatephorus cucumeris [23] = assay: Fungicidal activity against Thanatephorus cucumeris assessed as inhibition of mycelium growth at 588 uM at 25 +/- 0.5 degC; how it was run: as §1
Fusarium oxysporum [24] = assay: Fungicidal activity against Fusarium oxysporum assessed as inhibition of mycelium growth at 588 uM at 25 +/- 0.5 degC; how it was run: as §1
Alternaria alternata [25] = assay: Fungicidal activity against Alternaria alternata assessed as inhibition of mycelium growth at 588 uM at 25 +/- 0.5 degC; how it was run: as §1
Pseudocercospora musae [26] = assay: Fungicidal activity against Pseudocercospora musae assessed as inhibition of mycelium growth at 588 uM at 25 +/- 0.5 degC; how it was run: as §1
Sclerotinia sclerotiorum [27] = assay: Fungicidal activity against Sclerotinia sclerotiorum assessed as inhibition of mycelium growth at 588 uM at 25 +/- 0.5 degC; how it was run: as §1
[28] = test system: Botryosphaeria berengeriana; assay: Fungicidal activity against Botryosphaeria berengeriana assessed as inhibition of mycelium growth at 588 uM at 25 +/- 0.5 degC; how it was run: as §1

## CC1=CC(=O)O[C@@H](C(C)(C)O)CC1
Verticillium dahliae
  inhibition at 272 µM: 66.6%
[1]
  inhibition at 272 µM: 71.1%
Alternaria mali [2]
  inhibition at 272 µM: 66%
Thanatephorus cucumeris [3]
  inhibition at 272 µM: 80.2%
Alternaria alternata [4]
  inhibition at 272 µM: 70.9%
Botrytis cinerea [5]
  inhibition at 272 µM: 72%
Phytophthora infestans [6]
  inhibition at 272 µM: 66.4%
Sclerotinia sclerotiorum [7]
  inhibition at 272 µM: 81.8%
Fusarium graminearum [8]
  inhibition at 272 µM: 73.8%
Fusarium verticillioides [9]
  inhibition at 272 µM: 55.6%
[10]
  inhibition at 272 µM: 62.3%
Fusarium oxysporum [11]
  inhibition at 272 µM: 53.5%
Pseudocercospora musae [12]
  inhibition at 272 µM: 65.5%

## COC(=O)Nc1nc2ccccc2[nH]1 [CARBENDAZIM]
Fusarium oxysporum [13]
  inhibition at 52 µM: 100%
Phytophthora infestans [14]
  inhibition at 52 µM: 100%
Sclerotinia sclerotiorum [15]
  inhibition at 52 µM: 100%
Fusarium graminearum [16]
  inhibition at 52 µM: 100%
Fusarium verticillioides [17]
  inhibition at 52 µM: 100%
Botrytis cinerea [18]
  inhibition at 52 µM: 100%
Thanatephorus cucumeris [19]
  inhibition at 52 µM: 100%
[20]
  inhibition at 52 µM: 100%
Alternaria mali [21]
  inhibition at 52 µM: 100%

## C/C(=C\C=C\C(C)(C)O)C(=O)O [LITSEACUBEBIC ACID]
[22]
  inhibition at 588 µM: 71.2%
Thanatephorus cucumeris [23]
  inhibition at 588 µM: 76.8%
Fusarium oxysporum [24]
  inhibition at 588 µM: 56.7%
Alternaria alternata [25]
  inhibition at 588 µM: 57.8%
Pseudocercospora musae [26]
  inhibition at 588 µM: 78.9%
Sclerotinia sclerotiorum [27]
  inhibition at 588 µM: 86.7%
[28]
  inhibition at 588 µM: 59.2%
